# Laboratory results published in ChEMBL document CHEMBL2390864, “Artemisinin-derived dimer phosphate esters as potent anti-cytomegalovirus (anti-CMV) and anti-cancer agents: a structure-activity study” (Bioorg Med Chem, 2013).
# Assays:
# [1] = Therapeutic index, ratio of IC50 for PHA-stimulated human PBMC cells to IC50 for human JURKAT-TALL cells; format: cell-based; conditions: PHA-stimulated PBMC cells versus JURKAT-TALL cells, read-out: Ratio IC50
# Method in brief: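 The therapeutic index is the IC50 in PHA-stimulated PBMCs (PHA 10 µg/ml for 24 h, then drug for 48 h, AlamarBlue) divided by the IC50 in Jurkat cells (drug for 48 h, AlamarBlue).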
# PBMC = experiment: Cytotoxicity against PHA-stimulated human PBMC cells after 48 hrs by Alamar Blue assay; format: cell-based
# Method in brief: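 PBMCs came from 4 consenting healthy volunteers and were stimulated with phytohemagglutinin (10 µg/ml) for 24 h. Drug or vehicle was then added for a further 48 h, and viability was read by AlamarBlue. IC50 is the average of 4 experiments, each run in triplicate.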
# [2] = Cytotoxicity against human JURKAT-TALL cells after 48 hrs by Alamar Blue assay; format: functional, cell-based
# Method in brief: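 Jurkat T-ALL cells were treated with compound for 48 h, and growth inhibition was read by AlamarBlue assay to give IC50.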
# Cytomegalovirus = experiment: Antiviral activity against Cytomegalovirus infected in HFF after 72 hrs by luciferase reporter gene assay; format: functional, organism-based; conditions: Human betaherpesvirus 5, 72 h
# Method in brief: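 Human foreskin fibroblasts (HFFs) were infected with CMV and treated with compound across a dose range. Luciferase activity was read at 72 h post infection as a marker of late CMV gene expression. EC50 was derived from this read-out.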
# [3] = Selectivity index, ratio of CC50 for HFF to EC50 for Cytomegalovirus
Structure (SMILES),selectivity ratio [1],IC50 (PBMC) [nM],IC50 [2] [nM],EC50 (Cytomegalovirus) [nM],Ratio CC50/EC50 [3]
C[C@H]1[C@@H](CC(COP(=O)(Oc2ccccc2)Oc2ccccc2)C[C@H]2O[C@@H]3O[C@@]4(C)CC[C@H]5[C@H](C)CC[C@@H]([C@H]2C)[C@@]35OO4)O[C@@H]2O[C@@]3(C)CC[C@H]4[C@H](C)CC[C@@H]1[C@@]24OO3 (stereo partly specified),14.8,1480,100,39,1500
C[C@H]1[C@H](OC(=O)CCC(=O)O)O[C@@H]2O[C@@]3(C)CC[C@H]4[C@H](C)CC[C@@H]1[C@@]24OO3 [SODIUM ARESUNATE],4,27400,6890,18500,
C[C@H]1[C@@H](CC(COP(=S)(Oc2ccccc2)Oc2ccccc2)C[C@H]2O[C@@H]3O[C@@]4(C)CC[C@H]5[C@H](C)CC[C@@H]([C@H]2C)[C@@]35OO4)O[C@@H]2O[C@@]3(C)CC[C@H]4[C@H](C)CC[C@@H]1[C@@]24OO3 (stereo partly specified),> 22.9,> 40000,1750,78,
CO[C@H]1O[C@@H]2O[C@@]3(C)CC[C@H]4[C@H](C)CC[C@@H]([C@H]1C)[C@@]24OO3,,> 100000,> 30000,5300,
CC(C)c1ccc(OP(=O)(OCC(C[C@H]2O[C@@H]3O[C@@]4(C)CC[C@H]5[C@H](C)CC[C@@H]([C@H]2C)[C@@]35OO4)C[C@H]2O[C@@H]3O[C@@]4(C)CC[C@H]5[C@H](C)CC[C@@H]([C@H]2C)[C@@]35OO4)Oc2ccc(C(C)C)cc2)cc1 (stereo partly specified),> 78.3,> 40000,511,300,
C[C@H]1[C@@H](CC(COP2(=S)Oc3ccccc3-c3ccccc3O2)C[C@H]2O[C@@H]3O[C@@]4(C)CC[C@H]5[C@H](C)CC[C@@H]([C@H]2C)[C@@]35OO4)O[C@@H]2O[C@@]3(C)CC[C@H]4[C@H](C)CC[C@@H]1[C@@]24OO3 (stereo partly specified),> 20.7,> 40000,1930,70,
C[C@H]1[C@@H](CC(COP(=O)(OC2CCCCC2)OC2CCCCC2)C[C@H]2O[C@@H]3O[C@@]4(C)CC[C@H]5[C@H](C)CC[C@@H]([C@H]2C)[C@@]35OO4)O[C@@H]2O[C@@]3(C)CC[C@H]4[C@H](C)CC[C@@H]1[C@@]24OO3 (stereo partly specified),7.1,2030,287,44,
C[C@H]1[C@@H](CC(COP2(=O)Oc3ccccc3-c3ccccc3O2)C[C@H]2O[C@@H]3O[C@@]4(C)CC[C@H]5[C@H](C)CC[C@@H]([C@H]2C)[C@@]35OO4)O[C@@H]2O[C@@]3(C)CC[C@H]4[C@H](C)CC[C@@H]1[C@@]24OO3 (stereo partly specified),10.4,2280,220,72,
C[C@H]1[C@@H](CC(CO)C[C@H]2O[C@@H]3O[C@@]4(C)CC[C@H]5[C@H](C)CC[C@@H]([C@H]2C)[C@@]35OO4)O[C@@H]2O[C@@]3(C)CC[C@H]4[C@H](C)CC[C@@H]1[C@@]24OO3 (stereo partly specified),,,,160,
C[C@H]1[C@@H](CC(COP(=O)(O)Oc2ccccc2)C[C@H]2O[C@@H]3O[C@@]4(C)CC[C@H]5[C@H](C)CC[C@@H]([C@H]2C)[C@@]35OO4)O[C@@H]2O[C@@]3(C)CC[C@H]4[C@H](C)CC[C@@H]1[C@@]24OO3 (stereo partly specified),,> 40000,7440,> 300,
COc1cccc2c1C(=O)c1c(O)c3c(c(O)c1C2=O)C[C@@](O)(C(=O)CO)C[C@@H]3O[C@H]1C[C@H](N)[C@H](O)[C@H](C)O1 [DOXORUBICIN],,271,9.6,,
C[C@H]1[C@@H](CC(COP(=O)(Oc2ccc(Cl)cc2)Oc2ccc(Cl)cc2)C[C@H]2O[C@@H]3O[C@@]4(C)CC[C@H]5[C@H](C)CC[C@@H]([C@H]2C)[C@@]35OO4)O[C@@H]2O[C@@]3(C)CC[C@H]4[C@H](C)CC[C@@H]1[C@@]24OO3 (stereo partly specified),> 263,> 40000,152,66,
Cc1cccc(C)c1OP(=O)(OCC(C[C@H]1O[C@@H]2O[C@@]3(C)CC[C@H]4[C@H](C)CC[C@@H]([C@H]1C)[C@@]24OO3)C[C@H]1O[C@@H]2O[C@@]3(C)CC[C@H]4[C@H](C)CC[C@@H]([C@H]1C)[C@@]24OO3)Oc1c(C)cccc1C (stereo partly specified),> 135,> 40000,296,71,
